{"source": "ChEMBL document CHEMBL1240413", "about": "“Synthesis and evaluation of vinyl sulfones as caspase-3 inhibitors. A structure-activity study” (Eur J Med Chem, 2010)"}
{"target": "T1, Caspase-3 (Homo sapiens, UniProt P42574)", "T1 sequence (P42574 whole entry)": "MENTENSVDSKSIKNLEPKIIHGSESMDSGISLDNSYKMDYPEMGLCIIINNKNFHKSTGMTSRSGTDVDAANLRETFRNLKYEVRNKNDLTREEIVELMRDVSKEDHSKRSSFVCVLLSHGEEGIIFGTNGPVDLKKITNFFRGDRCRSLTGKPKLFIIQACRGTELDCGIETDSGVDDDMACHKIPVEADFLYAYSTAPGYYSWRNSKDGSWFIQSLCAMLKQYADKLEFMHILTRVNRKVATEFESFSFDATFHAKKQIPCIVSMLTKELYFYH", "experiment": "Inhibition of human recombinant caspase 3 assessed as fluorescent 7-amido-4-methylcoumarin release", "units": {"IC50": "µM"}}
{"compound": "O=C(O)C[C@@H](/C=C/S(=O)(=O)c1ccccc1)NC(=O)OCc1ccccc1", "IC50": 453}
{"compound": "CS(=O)(=O)/C=C/[C@H](CC(=O)O)NC(=O)OCc1ccccc1", "IC50": 435}
{"compound": "C[C@H](NC(=O)OCc1ccccc1)C(=O)N[C@H](/C=C/S(=O)(=O)c1ccccc1)CC(=O)O", "IC50": 343}
{"compound": "CC(C)[C@H](NC(=O)OCc1ccccc1)C(=O)N[C@H](/C=C/S(=O)(=O)c1ccccc1)CC(=O)O", "IC50": 388}
{"compound": "C[C@H](NC(=O)OCc1ccccc1)C(=O)N[C@H](/C=C/S(C)(=O)=O)CC(=O)O", "IC50": 656}
{"compound": "CC(C)[C@H](NC(=O)OCc1ccccc1)C(=O)N[C@H](/C=C/S(C)(=O)=O)CC(=O)O", "IC50": 133}
{"target": "T2, Caspase-7 (Homo sapiens, UniProt P55210)", "T2 sequence (P55210 whole entry)": "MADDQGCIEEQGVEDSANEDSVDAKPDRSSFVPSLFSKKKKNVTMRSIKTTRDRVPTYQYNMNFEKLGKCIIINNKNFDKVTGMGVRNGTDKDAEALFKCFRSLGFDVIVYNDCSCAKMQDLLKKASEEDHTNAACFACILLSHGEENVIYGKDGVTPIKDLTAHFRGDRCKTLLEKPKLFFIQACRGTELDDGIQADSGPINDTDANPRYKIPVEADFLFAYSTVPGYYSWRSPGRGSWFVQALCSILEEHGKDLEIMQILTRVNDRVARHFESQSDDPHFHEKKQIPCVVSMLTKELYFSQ", "experiment": "Inhibition of human recombinant caspase 7 assessed as fluorescent 7-amido-4-methylcoumarin release", "summary_of_the_method": "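Recombinant human caspase-7, 1 U per well final, was mixed with inhibitor at various concentrations in 20 mM HEPES, 2 mM EDTA, 0.1% CHAPS, 5 mM DTT, pH 7.4. The reaction was started by adding Ac-DEVD-AMC substrate, with a stock of 2 mM in DMSO. AMC release was followed continuously at 37 °C (ex 360, em 460 nm), and IC50 was determined.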", "units": {"IC50": "µM"}}
{"compound": "O=C(O)C[C@@H](/C=C/S(=O)(=O)c1ccccc1)NC(=O)OCC1c2ccccc2-c2ccccc21", "IC50": "> 200"}
{"compound": "CS(=O)(=O)/C=C/[C@H](CC(=O)O)NC(=O)OCC1c2ccccc2-c2ccccc21", "IC50": "> 200"}
{"compound": "CC[C@H](C)[C@H](NC(=O)OCc1ccccc1)C(=O)N[C@H](/C=C/S(=O)(=O)c1ccccc1)CC(=O)O", "IC50": "> 200"}
{"compound": "CC(C)[C@H](NC(=O)OCc1ccccc1)C(=O)N[C@H](/C=C/S(C)(=O)=O)CC(=O)O", "IC50": "> 200"}
{"compound": "CC[C@H](C)[C@H](NC(=O)OCc1ccccc1)C(=O)N[C@H](/C=C/S(C)(=O)=O)CC(=O)O", "IC50": "> 200"}
{"compound": "CC(C)[C@H](NC(=O)OCC1c2ccccc2-c2ccccc21)C(=O)N[C@H](/C=C/S(=O)(=O)c1ccccc1)CC(=O)O", "IC50": "> 200"}
{"compound": "CC(C)[C@H](NC(=O)OCC1c2ccccc2-c2ccccc21)C(=O)N[C@H](/C=C/S(C)(=O)=O)CC(=O)O", "IC50": "> 200"}
{"compound": "CC(=O)N[C@@H](CC(=O)O)C(=O)N[C@@H](CCC(=O)O)C(=O)N[C@H](C(=O)N[C@H](C=O)CC(=O)O)C(C)C", "IC50": 0.0591}
